Reference: ChEMBL document CHEMBL1136635, “Modification of the N-terminus of peptidomimetic protein tyrosine phosphatase 1B (PTP1B) inhibitors: identification of analogues with cellular activity” (Bioorg Med Chem Lett, 2003)

molecular target: Receptor-type tyrosine-protein phosphatase F (Homo sapiens) (UniProt P10586); assay: Inhibitory activity against phosphatase (LAR) at a concentration of 100 uM
Method in brief: (§1)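 Purified recombinant human enzyme constructs; PTP1B is a C-terminally truncated soluble form, tested alongside LAR and SHP-2. Activity is read as the initial rate of p-nitrophenyl phosphate (pNPP) hydrolysis and reported as percent inhibition. PTP1B is tested at 100, 10 and 1 µM, or 10 and 1 µM in the salicylate series; LAR and SHP-2 at 100 µM.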

Receptor-type tyrosine-protein phosphatase F (Homo sapiens), sequence (P10586 whole entry, the tested form may be a part): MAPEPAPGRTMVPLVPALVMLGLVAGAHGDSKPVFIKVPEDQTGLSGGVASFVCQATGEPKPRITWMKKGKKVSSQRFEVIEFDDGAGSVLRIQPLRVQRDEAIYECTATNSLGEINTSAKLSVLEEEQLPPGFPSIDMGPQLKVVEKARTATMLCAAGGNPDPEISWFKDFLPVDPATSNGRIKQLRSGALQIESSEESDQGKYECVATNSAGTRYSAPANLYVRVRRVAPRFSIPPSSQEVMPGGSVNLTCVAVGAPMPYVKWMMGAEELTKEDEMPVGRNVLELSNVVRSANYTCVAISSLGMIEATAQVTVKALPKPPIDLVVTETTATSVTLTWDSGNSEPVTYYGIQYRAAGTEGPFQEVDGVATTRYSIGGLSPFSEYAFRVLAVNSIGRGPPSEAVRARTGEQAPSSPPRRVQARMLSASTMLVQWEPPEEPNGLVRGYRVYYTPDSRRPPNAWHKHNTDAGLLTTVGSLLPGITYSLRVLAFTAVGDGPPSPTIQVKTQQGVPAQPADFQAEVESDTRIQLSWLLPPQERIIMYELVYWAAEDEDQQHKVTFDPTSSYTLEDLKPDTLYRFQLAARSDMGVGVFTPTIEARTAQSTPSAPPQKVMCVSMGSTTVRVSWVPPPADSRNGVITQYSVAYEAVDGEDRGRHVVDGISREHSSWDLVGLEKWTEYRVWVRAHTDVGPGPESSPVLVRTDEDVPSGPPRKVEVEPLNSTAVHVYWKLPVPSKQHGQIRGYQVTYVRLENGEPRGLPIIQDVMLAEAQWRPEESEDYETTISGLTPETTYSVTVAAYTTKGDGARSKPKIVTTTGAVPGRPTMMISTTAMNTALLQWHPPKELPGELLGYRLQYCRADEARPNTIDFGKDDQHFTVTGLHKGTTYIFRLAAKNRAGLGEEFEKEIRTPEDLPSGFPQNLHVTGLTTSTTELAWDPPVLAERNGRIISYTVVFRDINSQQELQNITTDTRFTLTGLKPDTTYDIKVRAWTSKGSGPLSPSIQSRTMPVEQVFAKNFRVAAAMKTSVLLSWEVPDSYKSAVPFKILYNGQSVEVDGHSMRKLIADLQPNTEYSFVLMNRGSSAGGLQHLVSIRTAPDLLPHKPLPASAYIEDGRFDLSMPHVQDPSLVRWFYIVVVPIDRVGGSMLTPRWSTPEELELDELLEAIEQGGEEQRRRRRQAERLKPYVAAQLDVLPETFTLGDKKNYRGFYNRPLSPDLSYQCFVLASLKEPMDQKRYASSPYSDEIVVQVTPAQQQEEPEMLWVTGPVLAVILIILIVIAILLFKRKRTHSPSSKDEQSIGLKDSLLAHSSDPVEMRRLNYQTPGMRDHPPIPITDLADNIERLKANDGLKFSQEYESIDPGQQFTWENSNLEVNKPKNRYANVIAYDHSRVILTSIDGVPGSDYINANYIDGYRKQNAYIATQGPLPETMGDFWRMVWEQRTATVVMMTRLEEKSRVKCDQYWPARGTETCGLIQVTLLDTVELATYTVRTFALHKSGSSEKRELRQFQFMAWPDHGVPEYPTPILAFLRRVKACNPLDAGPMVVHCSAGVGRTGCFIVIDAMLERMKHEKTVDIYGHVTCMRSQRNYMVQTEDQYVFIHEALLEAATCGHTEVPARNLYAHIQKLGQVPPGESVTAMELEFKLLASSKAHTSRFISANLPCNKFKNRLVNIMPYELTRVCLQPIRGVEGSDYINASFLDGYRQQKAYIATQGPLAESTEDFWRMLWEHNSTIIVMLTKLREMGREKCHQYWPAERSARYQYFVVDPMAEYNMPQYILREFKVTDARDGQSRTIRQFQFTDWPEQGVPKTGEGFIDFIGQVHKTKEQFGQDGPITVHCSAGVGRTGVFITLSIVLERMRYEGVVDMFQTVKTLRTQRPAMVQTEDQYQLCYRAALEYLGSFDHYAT

| Structure (SMILES) | inhibition |
| --- | --- |
| CCCCCNC(=O)[C@H](Cc1ccc(OC(C(=O)O)C(=O)O)cc1)NC(=O)[C@H](Cc1ccccc1)NS(C)(=O)=O | 0% |
| CCCCCNC(=O)[C@H](Cc1ccc(OC(C(=O)O)C(=O)O)cc1)NC(=O)[C@H](Cc1ccc(O)cc1)NC(=O)OC(C)(C)C | 0% |
| CCCCCNC(=O)[C@H](Cc1ccc(OC(C(=O)O)C(=O)O)cc1)NC(=O)[C@H](CC(C)C)NC(=O)OC(C)(C)C | 3% |
| CCCCCNC(=O)[C@H](Cc1ccc(OC(C(=O)O)C(=O)O)cc1)NC(=O)[C@H](Cc1ccccc1)NC(=O)OC(C)(C)C | 27% |
| CCCCCNC(=O)[C@H](Cc1ccc(OC(C(=O)O)C(=O)O)cc1)NC(=O)[C@H](CSCc1ccccc1)NC(=O)OC(C)(C)C | 0% |
| CCCCCNC(=O)[C@H](Cc1ccc(OCC(=O)O)c(C(=O)O)c1)NC(=O)[C@H](Cc1ccccc1)NC(=O)Oc1ccccc1 | 0% |

test system: not listed separately; assay: Uptake of 2-DOG (2-deoxyglucose) into L6 myocytes in the presence of half-maximal concentration of insulin at 100 uM; format: functional, Rattus norvegicus
Method in brief: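 L6 myotubes are exposed to compound at 100 µM with 10 nM insulin, a dose eliciting about 50% of maximal uptake. The initial rate of 2-[3H]deoxyglucose uptake is measured, with L-[14C]glucose marking extracellular space, and normalized to recovered lysate protein. Net insulin-dependent transport with inhibitor is expressed as a percent of that without inhibitor.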

| Structure (SMILES) | Control Uptake |
| --- | --- |
| CCCCCNC(=O)[C@H](Cc1ccc(OC(C(=O)O)C(=O)O)cc1)NC(=O)[C@H](Cc1ccccc1)NS(C)(=O)=O | 93% |
| CCCCCNC(=O)[C@H](Cc1ccc(OC(C(=O)O)C(=O)O)cc1)NC(=O)[C@H](Cc1ccc(O)cc1)NC(=O)OC(C)(C)C | 96% |
| CCCCCNC(=O)[C@H](Cc1ccc(OC(C(=O)O)C(=O)O)cc1)NC(=O)[C@H](CC(C)C)NC(=O)OC(C)(C)C | 84% |
| CCCCCNC(=O)[C@H](Cc1ccc(OC(C(=O)O)C(=O)O)cc1)NC(=O)[C@H](Cc1ccccc1)NC(=O)OC(C)(C)C | 88% |
| CCCCCNC(=O)[C@H](Cc1ccc(OC(C(=O)O)C(=O)O)cc1)NC(=O)[C@H](CSCc1ccccc1)NC(=O)OC(C)(C)C | 89% |
| CCCCCNC(=O)[C@H](Cc1ccc(OCC(=O)O)c(C(=O)O)c1)NC(=O)[C@H](Cc1ccccc1)NC(=O)Oc1ccccc1 | 103% |

molecular target: T1, Tyrosine-protein phosphatase non-receptor type 11 (Homo sapiens) (UniProt Q06124); assay: Inhibition of recombinant human phosphatase (SHP-2) at a concentration of 100 uM; method in brief: as §1
T1 sequence (whole entry): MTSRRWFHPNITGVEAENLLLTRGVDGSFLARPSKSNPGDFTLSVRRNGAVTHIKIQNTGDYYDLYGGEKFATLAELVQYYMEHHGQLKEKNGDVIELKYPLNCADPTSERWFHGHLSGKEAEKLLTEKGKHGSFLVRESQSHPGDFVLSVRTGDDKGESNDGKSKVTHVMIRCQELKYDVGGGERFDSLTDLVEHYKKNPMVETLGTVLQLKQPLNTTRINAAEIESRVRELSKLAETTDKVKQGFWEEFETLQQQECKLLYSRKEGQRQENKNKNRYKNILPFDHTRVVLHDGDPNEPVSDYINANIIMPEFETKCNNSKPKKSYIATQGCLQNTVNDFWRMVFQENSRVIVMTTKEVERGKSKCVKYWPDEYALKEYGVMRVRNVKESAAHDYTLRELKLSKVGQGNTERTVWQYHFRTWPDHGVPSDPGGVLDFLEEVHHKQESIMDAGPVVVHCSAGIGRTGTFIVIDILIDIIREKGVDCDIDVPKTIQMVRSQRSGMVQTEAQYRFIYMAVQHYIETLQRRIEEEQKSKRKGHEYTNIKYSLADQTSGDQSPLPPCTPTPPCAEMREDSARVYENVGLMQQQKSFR

| Structure (SMILES) | inhibition |
| --- | --- |
| CCCCCNC(=O)[C@H](Cc1ccc(OC(C(=O)O)C(=O)O)cc1)NC(=O)[C@H](Cc1ccccc1)NS(C)(=O)=O | 8% |
| CCCCCNC(=O)[C@H](Cc1ccc(OC(C(=O)O)C(=O)O)cc1)NC(=O)[C@H](Cc1ccc(O)cc1)NC(=O)OC(C)(C)C | 5% |
| CCCCCNC(=O)[C@H](Cc1ccc(OC(C(=O)O)C(=O)O)cc1)NC(=O)[C@H](CC(C)C)NC(=O)OC(C)(C)C | 5% |
| CCCCCNC(=O)[C@H](Cc1ccc(OC(C(=O)O)C(=O)O)cc1)NC(=O)[C@H](CSCc1ccccc1)NC(=O)OC(C)(C)C | 0% |
| CCCCCNC(=O)[C@H](Cc1ccc(OCC(=O)O)c(C(=O)O)c1)NC(=O)[C@H](Cc1ccccc1)NC(=O)Oc1ccccc1 | 11% |

molecular target: T2, Tyrosine-protein phosphatase non-receptor type 1 (Homo sapiens, UniProt P18031); assay: Inhibitory activity against human protein tyrosine phosphatase 1B (PTP1B)
T2 sequence (P18031 whole entry): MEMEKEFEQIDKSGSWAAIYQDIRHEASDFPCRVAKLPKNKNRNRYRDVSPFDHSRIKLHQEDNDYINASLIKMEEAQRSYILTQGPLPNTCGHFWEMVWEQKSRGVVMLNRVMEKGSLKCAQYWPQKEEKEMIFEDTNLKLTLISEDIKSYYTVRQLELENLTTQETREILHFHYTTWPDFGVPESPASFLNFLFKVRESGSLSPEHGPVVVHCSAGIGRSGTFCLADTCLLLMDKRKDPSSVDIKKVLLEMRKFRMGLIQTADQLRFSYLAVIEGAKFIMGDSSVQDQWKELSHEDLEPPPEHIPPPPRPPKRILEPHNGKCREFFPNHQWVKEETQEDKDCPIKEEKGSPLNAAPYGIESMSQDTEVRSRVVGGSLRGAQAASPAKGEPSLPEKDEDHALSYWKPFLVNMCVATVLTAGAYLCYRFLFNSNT
Method in brief: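 Ki against a C-terminally truncated, soluble recombinant human PTP1B. Initial rates of pNPP hydrolysis are measured, and the Ki is computed by the Cornish-Bowden direct linear method.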

| Structure (SMILES) | Ki |
| --- | --- |
| CCCCCNC(=O)[C@H](Cc1ccc(OC(C(=O)O)C(=O)O)cc1)NC(=O)[C@H](Cc1ccccc1)NC(=O)OC(C)(C)C | 9 µM |
| CCCCCNC(=O)[C@H](Cc1ccc(OCC(=O)O)c(C(=O)O)c1)NC(=O)[C@H](Cc1ccccc1)NC(=O)Oc1ccccc1 | 0.87 µM |

molecular target: T3, Tyrosine-protein phosphatase non-receptor type 1 (Homo sapiens) (UniProt P18031); assay: Inhibitory activity against human protein tyrosine phosphatase 1B (PTP1B) at a concentration of 1 uM; method in brief: as §1
T3 sequence (whole entry): T2 sequence (P18031 whole entry)

| Structure (SMILES) | inhibition |
| --- | --- |
| CCCCCNC(=O)[C@H](Cc1ccc(OC(C(=O)O)C(=O)O)cc1)NC(=O)[C@H](Cc1ccccc1)NS(C)(=O)=O | 9% |
| CCCCCNC(=O)[C@H](Cc1ccc(OC(C(=O)O)C(=O)O)cc1)NC(=O)[C@H](Cc1ccc(O)cc1)NC(=O)OC(C)(C)C | 10% |
| CCCCCNC(=O)[C@H](Cc1ccc(OC(C(=O)O)C(=O)O)cc1)NC(=O)[C@H](CC(C)C)NC(=O)OC(C)(C)C | 4% |
| CCCCCNC(=O)[C@H](Cc1ccc(OC(C(=O)O)C(=O)O)cc1)NC(=O)[C@H](Cc1ccccc1)NC(=O)OC(C)(C)C | 7% |
| CCCCCNC(=O)[C@H](Cc1ccc(OC(C(=O)O)C(=O)O)cc1)NC(=O)[C@H](CSCc1ccccc1)NC(=O)OC(C)(C)C | 3% |
| CCCCCNC(=O)[C@H](Cc1ccc(OCC(=O)O)c(C(=O)O)c1)NC(=O)[C@H](Cc1ccccc1)NC(=O)Oc1ccccc1 | 43% |

molecular target: T3, Tyrosine-protein phosphatase non-receptor type 1 (Homo sapiens); assay: Inhibitory activity against human protein tyrosine phosphatase 1B (PTP1B) at a concentration of 100 uM; method in brief: as §1

| Structure (SMILES) | inhibition |
| --- | --- |
| CCCCCNC(=O)[C@H](Cc1ccc(OC(C(=O)O)C(=O)O)cc1)NC(=O)[C@H](Cc1ccccc1)NS(C)(=O)=O | 86% |
| CCCCCNC(=O)[C@H](Cc1ccc(OC(C(=O)O)C(=O)O)cc1)NC(=O)[C@H](Cc1ccc(O)cc1)NC(=O)OC(C)(C)C | 90% |
| CCCCCNC(=O)[C@H](Cc1ccc(OC(C(=O)O)C(=O)O)cc1)NC(=O)[C@H](CC(C)C)NC(=O)OC(C)(C)C | 76% |
| CCCCCNC(=O)[C@H](Cc1ccc(OC(C(=O)O)C(=O)O)cc1)NC(=O)[C@H](Cc1ccccc1)NC(=O)OC(C)(C)C | 91% |
| CCCCCNC(=O)[C@H](Cc1ccc(OC(C(=O)O)C(=O)O)cc1)NC(=O)[C@H](CSCc1ccccc1)NC(=O)OC(C)(C)C | 83% |

molecular target: T1, Tyrosine-protein phosphatase non-receptor type 11 (Homo sapiens); assay: Inhibitory activity against phosphatase ([…]) at a concentration of 100 uM; method in brief: as §1

| Structure (SMILES) | inhibition |
| --- | --- |
| CCCCCNC(=O)[C@H](Cc1ccc(OC(C(=O)O)C(=O)O)cc1)NC(=O)[C@H](Cc1ccccc1)NC(=O)OC(C)(C)C | 10% |

molecular target: T3, Tyrosine-protein phosphatase non-receptor type 1 (Homo sapiens); assay: Inhibitory activity against human protein tyrosine phosphatase 1B (PTP1B) at a concentration of 10 uM; method in brief: as §1

| Structure (SMILES) | inhibition |
| --- | --- |
| CCCCCNC(=O)[C@H](Cc1ccc(OC(C(=O)O)C(=O)O)cc1)NC(=O)[C@H](Cc1ccccc1)NS(C)(=O)=O | 40% |
| CCCCCNC(=O)[C@H](Cc1ccc(OC(C(=O)O)C(=O)O)cc1)NC(=O)[C@H](Cc1ccc(O)cc1)NC(=O)OC(C)(C)C | 50% |
| CCCCCNC(=O)[C@H](Cc1ccc(OC(C(=O)O)C(=O)O)cc1)NC(=O)[C@H](CC(C)C)NC(=O)OC(C)(C)C | 24% |
| CCCCCNC(=O)[C@H](Cc1ccc(OC(C(=O)O)C(=O)O)cc1)NC(=O)[C@H](Cc1ccccc1)NC(=O)OC(C)(C)C | 48% |
| CCCCCNC(=O)[C@H](Cc1ccc(OC(C(=O)O)C(=O)O)cc1)NC(=O)[C@H](CSCc1ccccc1)NC(=O)OC(C)(C)C | 16% |
| CCCCCNC(=O)[C@H](Cc1ccc(OCC(=O)O)c(C(=O)O)c1)NC(=O)[C@H](Cc1ccccc1)NC(=O)Oc1ccccc1 | 85% |
